Reference: ChEMBL document CHEMBL4033651, “Exploration of flexible phenylpropylurea scaffold as novel cardiac myosin activators for the treatment of systolic heart failure” (Eur J Med Chem, 2017)
Each block holds one compound with its values, some of them ahead of it.

Legend:
Bos taurus = species on record: Bos taurus; assay: Activation of actin-stimulated bovine cardiac myosin S1 fragment ATPase activity in sarcomere at 10 uM after 10 mins by spectrophotometric analysis
In short: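 Bovine cardiac S1 myosin with actin thin filament complex at pCa 6.5, in 20 mM Tris HCl pH 7.5, 15 mM KCl, 6 mM MgCl2, 1 mM ATP. Compound at 10 μM, 10 min at room temperature. Stopped with Cytophos reagent; liberated phosphate read at 650 nm. % activity calculated relative to DMSO negative control, blank-corrected.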

[1] = Solubility of the compound in water; type: physicochemical; conditions: buffer
In short: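 Final solution concentration measured by HPLC against three standards of known concentration.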

[2] = Stability of the compound after 3 months by TLC analysis; type: physicochemical; conditions: 2191.5 h
Oryctolagus cuniculus = species on record: Oryctolagus cuniculus; assay: Activation of actin-stimulated rabbit psoas skeletal muscle myosin S1 fragment ATPase activity at 100 uM after 10 mins by spectrophotometric analysis
In short: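 Rabbit skeletal S1 myosin with actin thin filament complex at pCa 6.5, in 20 mM Tris HCl pH 7.5, 15 mM KCl, 6 mM MgCl2, 1 mM ATP. Compound at single 100 uM dose, 10 min at room temperature. Cytophos stop; phosphate read at 650 nm. % activity versus blank-corrected DMSO control.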

Gallus gallus = species on record: Gallus gallus; assay: Activation of actin-stimulated chicken gizzard smooth muscle myosin S1 fragment ATPase activity at 100 uM after 10 mins by spectrophotometric analysis
In short: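 Chicken gizzard smooth muscle S1 myosin with actin plus tropomyosin at pCa 6.5, in 20 mM Tris HCl pH 7.5, 15 mM KCl, 6 mM MgCl2, 1 mM ATP. Compound at single 100 uM dose, 10 min at room temperature. Cytophos stop; phosphate read at 650 nm. % activity versus blank-corrected DMSO control.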

Rattus norvegicus [3] = assay: Positive inotropic activity in Sprague-Dawley rat heart assessed as fractional shortening at 4 ug/kg/min for 3 mins by echocardiographic analysis (reference value: 38.60 to 55.81%); type: functional
In short: (§1)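 Seven-week-old male Sprague-Dawley rats under 1.5 % isoflurane via nosecone. Drug given through a right internal jugular vein central line. Left ventricular fractional shortening and ejection fraction measured by echocardiography with and without sample, expressed as % increase.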

Rattus norvegicus [4] = assay: Positive inotropic activity in Sprague-Dawley rat heart assessed as heart rate at 4 ug/kg/min for 3 mins by echocardiographic analysis (reference value: 281 to 347 bpm); type: functional
Rattus norvegicus [5] = assay: Positive inotropic activity in Sprague-Dawley rat heart assessed as heart rate at 8 ug/kg/min for 3 mins by echocardiographic analysis (reference value: 281 to 347 bpm); type: functional
Rattus norvegicus [6] = assay: Positive inotropic activity in Sprague-Dawley rat heart assessed as heart rate at 16 ug/kg/min for 3 mins by echocardiographic analysis (reference value: 281 to 347 bpm); type: functional
Rattus norvegicus [7] = assay: Positive inotropic activity in Sprague-Dawley rat heart assessed as left ventricular internal diameter end diastole at 4 ug/kg/min for 3 mins by echocardiographic analysis (reference value: 5.66 to 7.80 mm); type: functional
In short: (§2)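 Male Sprague-Dawley rats, seven weeks old, anaesthetised with 1.5 % isoflurane given by nosecone. Compound infused through the right internal jugular vein, used as a central venous line. Left ventricular dimensions measured by echocardiography.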

Rattus norvegicus [8] = assay: Positive inotropic activity in Sprague-Dawley rat heart assessed as left ventricular internal diameter end diastole at 8 ug/kg/min for 3 mins by echocardiographic analysis (reference value: 5.66 to 7.80 mm); type: functional; in short: as §2
Rattus norvegicus [9] = assay: Positive inotropic activity in Sprague-Dawley rat heart assessed as left ventricular internal diameter end diastole at 16 ug/kg/min for 3 mins by echocardiographic analysis (reference value: 5.66 to 7.80 mm); type: functional
Rattus norvegicus [10] = assay: Positive inotropic activity in Sprague-Dawley rat heart assessed as left ventricular posterior wall thickness end systole at 4 ug/kg/min for 3 mins by echocardiographic analysis (reference value: 2.07 to 2.46 mm); type: functional; in short: as §2
Rattus norvegicus [11] = assay: Positive inotropic activity in Sprague-Dawley rat heart assessed as left ventricular posterior wall thickness end systole at 8 ug/kg/min for 3 mins by echocardiographic analysis (reference value: 2.07 to 2.46 mm); type: functional; in short: as §2
Rattus norvegicus [12] = assay: Positive inotropic activity in Sprague-Dawley rat heart assessed as left ventricular posterior wall thickness end systole at 16 ug/kg/min for 3 mins by echocardiographic analysis (reference value: 2.07 to 2.46 mm); type: functional; in short: as §2
Rattus norvegicus [13] = assay: Positive inotropic activity in Sprague-Dawley rat heart assessed as left ventricular posterior wall thickness end diastole at 4 ug/kg/min for 3 mins by echocardiographic analysis (reference value: 0.88 to 1.54 mm); type: functional; in short: as §2
Rattus norvegicus [14] = assay: Positive inotropic activity in Sprague-Dawley rat heart assessed as left ventricular posterior wall thickness end diastole at 8 ug/kg/min for 3 mins by echocardiographic analysis (reference value: 0.88 to 1.54 mm); type: functional; in short: as §2
Rattus norvegicus [15] = assay: Positive inotropic activity in Sprague-Dawley rat heart assessed as left ventricular posterior wall thickness end diastole at 16 ug/kg/min for 3 mins by echocardiographic analysis (reference value: 0.88 to 1.54 mm); type: functional; in short: as §2
Rattus norvegicus [16] = assay: Positive inotropic activity in Sprague-Dawley rat heart assessed as ejection fraction at 4 ug/kg/min for 3 mins by echocardiographic analysis (reference value: 67.16 to 85.81%); type: functional; in short: as §1
Rattus norvegicus [17] = assay: Positive inotropic activity in Sprague-Dawley rat heart assessed as ejection fraction at 8 ug/kg/min for 3 mins by echocardiographic analysis (reference value: 67.16 to 85.81%); type: functional; in short: as §1
Rattus norvegicus [18] = assay: Positive inotropic activity in Sprague-Dawley rat heart assessed as ejection fraction at 16 ug/kg/min for 3 mins by echocardiographic analysis (reference value: 67.16 to 85.81%); type: functional; in short: as §1
Rattus norvegicus [19] = assay: Positive inotropic activity in Sprague-Dawley rat heart assessed as fractional shortening at 8 ug/kg/min for 3 mins by echocardiographic analysis (reference value: 38.60 to 55.81%); type: functional; in short: as §1
Rattus norvegicus [20] = assay: Positive inotropic activity in Sprague-Dawley rat heart assessed as fractional shortening at 16 ug/kg/min for 3 mins by echocardiographic analysis (reference value: 38.60 to 55.81%); type: functional; in short: as §1
Rattus norvegicus [21] = assay: Effect on hemodynamic parameters in Sprague-Dawley rat heart assessed as end-systolic pressure at 8 ug/kg/min (reference value: 87.48 to 97.85 mmHg); type: functional
Rattus norvegicus [22] = assay: Effect on hemodynamic parameters in Sprague-Dawley rat heart assessed as end-diastolic pressure at 8 ug/kg/min (reference value: 7.68 to 9.83 mmHg); type: functional
Rattus norvegicus [23] = assay: Effect on hemodynamic parameters in Sprague-Dawley rat heart assessed as dPdT max at 8 ug/kg/min (reference value: 4162 to 5214 mmHg/s); type: functional
Rattus norvegicus [24] = assay: Effect on hemodynamic parameters in Sprague-Dawley rat heart assessed as dPdT min at 8 ug/kg/min (reference value: -5462 to -4611 mmHg/s); type: functional
Rattus norvegicus [25] = assay: Effect on hemodynamic parameters in Sprague-Dawley rat heart assessed as heart rate at 8 ug/kg/min (reference value: 260 to 322 bpm); type: functional
Rattus norvegicus [26] = assay: Effect on hemodynamic parameters in Sprague-Dawley rat heart assessed as end-systolic pressure at 4 ug/kg/min (reference value: 94.65 to 97.85 mmHg); type: functional
Rattus norvegicus [27] = assay: Effect on hemodynamic parameters in Sprague-Dawley rat heart assessed as end-diastolic pressure at 4 ug/kg/min (reference value: 7.68 to 9.83 mmHg); type: functional
Rattus norvegicus [28] = assay: Effect on hemodynamic parameters in Sprague-Dawley rat heart assessed as dPdT max at 4 ug/kg/min (reference value: 4985 to 5214 mmHg/s); type: functional
Rattus norvegicus [29] = assay: Effect on hemodynamic parameters in Sprague-Dawley rat heart assessed as dPdT min at 4 ug/kg/min (reference value: -5462 to -4898 mmHg/s); type: functional
Rattus norvegicus [30] = assay: Effect on hemodynamic parameters in Sprague-Dawley rat heart assessed as heart rate at 4 ug/kg/min (reference value: 260 to 322 bpm); type: functional
Rattus norvegicus [31] = assay: Positive inotropic activity in Sprague-Dawley rat heart assessed as left ventricle fractional shortening at 2 to 16 ug/kg/min for 3 mins by echocardiographic analysis; type: functional; in short: as §1
Rattus norvegicus [32] = assay: Positive inotropic activity in Sprague-Dawley rat heart assessed as ejection fraction at 2 to 16 ug/kg/min for 3 mins by echocardiographic analysis; type: functional; in short: as §1

SMILES: O=C(NCCc1ccccc1)N1CCC(c2ccccc2)CC1
Activity (Bos taurus): 46.6% | solubility [1]: Insoluble

SMILES: O=C(COCCc1ccccc1)COCc1ccccc1
Activity (Bos taurus): 42.9% | Stability [2]: Unstable

SMILES: c1ccc(CCCCCNCCc2ccccc2)cc1
Activity (Bos taurus): 1.6%

SMILES: O=C(CCCCc1ccccc1)NCCc1ccccc1
Activity (Bos taurus): 39.1%

SMILES: Cc1ccc2c(c1)C(=O)[C@]1(O)CCN(c3ccccc3)C1=N2
Activity (Oryctolagus cuniculus): -50.7% | Activity (Gallus gallus): -35.7%

SMILES: CC(CCc1ccc(O)cc1)NCCc1ccc(O)c(O)c1 (stereo unspecified) [DOBUTAMINE]
Activity (Rattus norvegicus [3]): 68.11% | Activity (Rattus norvegicus [4]): 393 bpm | Activity (Rattus norvegicus [5]): 416 bpm | Activity (Rattus norvegicus [6]): 421 bpm | Activity (Rattus norvegicus [7]): 6.98 mm | Activity (Rattus norvegicus [8]): 6.93 mm | Activity (Rattus norvegicus [9]): 6.68 mm | Activity (Rattus norvegicus [10]): 2.93 mm | Activity (Rattus norvegicus [11]): 3.08 mm | Activity (Rattus norvegicus [12]): 3.59 mm | Activity (Rattus norvegicus [13]): 1.06 mm | Activity (Rattus norvegicus [14]): 1.36 mm | Activity (Rattus norvegicus [15]): 1.16 mm | Activity (Rattus norvegicus [16]): 93.42% | Activity (Rattus norvegicus [17]): 96.79% | Activity (Rattus norvegicus [18]): 98.65% | Activity (Rattus norvegicus [19]): 75.91% | Activity (Rattus norvegicus [20]): 82.57% | Activity (Rattus norvegicus [21]): 103.12 mmHg | Activity (Rattus norvegicus [22]): 7.68 mmHg | Activity (Rattus norvegicus [23]): 9314 mmHg/s | Activity (Rattus norvegicus [24]): -4368 mmHg/s | Activity (Rattus norvegicus [25]): 309 bpm | Activity (Rattus norvegicus [26]): 96.65 mmHg | Activity (Rattus norvegicus [27]): 9.38 mmHg | Activity (Rattus norvegicus [28]): 6073 mmHg/s | Activity (Rattus norvegicus [29]): -4936 mmHg/s | Activity (Rattus norvegicus [30]): 270 bpm

SMILES: O=C(NCCCc1ccccc1)N1CCCC(c2ccccc2)C1 (stereo unspecified)
Activity (Bos taurus): 35.2%

Now from value to compound, other results behind:

Activity (Bos taurus): 32.9%
SMILES: O=C(NCCCN1CCOCC1)NCCc1ccccc1

Activity (Bos taurus): 30%
SMILES: O=C(NCCCc1ccccc1)NCCc1ccccn1

Activity (Bos taurus): 45.5%
SMILES: O=C(NCCCc1ccccc1)NCCCc1ccccc1

Activity (Bos taurus): 36.7%
SMILES: O=C(NCCCc1ccccc1)NCc1ccco1

Activity (Bos taurus): 61.4%
SMILES: O=C(NCCCc1ccccc1)NCCC1CCCCC1

Activity (Bos taurus): 42.7%
SMILES: O=C(NCCCCc1ccccc1)NCCN1CCOCC1

Activity (Bos taurus): 10.3%
SMILES: S=C(NCCCc1ccccc1)NCCc1ccccc1

Activity (Bos taurus): 44% | Activity (Oryctolagus cuniculus): -5.3% | Activity (Gallus gallus): 3.1%
SMILES: O=C(NCCCc1ccccc1)NCCN1CCOCC1
Activity (Rattus norvegicus [31]): 24.79% | Activity (Rattus norvegicus [32]): 15.65%

Activity (Bos taurus): 29.6%
SMILES: O=C(NCCCc1ccccc1)NCCc1cccs1

Activity (Bos taurus): 46.2%
SMILES: O=C(NCCCc1ccccc1)Nc1ccccc1
